Common to all, as to format: functional, organism-based
The subject of assay [1] is Leishmania major. The experiment in a line: Antileishmanial activity against promastigotes of Leishmania major […] by MTT assay. Summed up:
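Promastigotes of L. major vaccine strain MRHO/IR/75/ER were used. Two or more independent experiments were run in triplicate. IC50 was obtained by linear regression and reported as the mean. Meglumine antimonate served as the standard drug.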
In general terms: Tetrazolium dyes change colour on reduction, which living cells bring about.

The test system of assay [2] is Leishmania major. The experiment in a line: Antiamastigote activity against Leishmania major MHOM/1L/80/ER amastigotes infected in mouse primary peritoneal macrophages assessed as infectivity index after 24 hrs using Giemsa staining. Summed up:
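Macrophage infection and treatment were as for the amastigote counts: 1 × 10^6 peritoneal macrophages/well, infected 2 h at 3 promastigotes per cell, washed, then drug exposure for 24 h. Giemsa staining after methanol fixation, 100 cells examined per well. Infectivity index = % macrophages with at least one intracellular parasite × mean parasites per infected macrophage. Two experiment sets.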

The subject of assay [3] is Leishmania major. The assay can be described thus: Antiamastigote activity against Leishmania major MHOM/1L/80/ER amastigotes infected in mouse primary peritoneal macrophages assessed as decrease in number of intracellular amastigotes per macrophage after 24 hrs using Giemsa staining. Summed up:
(§1)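 Mouse peritoneal macrophages on glass coverslips at 1 × 10^6/well were infected for 2 h with stationary-phase promastigotes in RPMI (2 × 10^6/well, 3 parasites per macrophage). Extracellular parasites were washed off, then compound-containing medium was added for 24 h. Cells were methanol-fixed and Giemsa-stained, with 100 cells counted per well. Two experiment sets were run.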

The test system of assay [4] is Leishmania major. The assay can be described thus: Antiamastigote activity against Leishmania major MHOM/1L/80/ER amastigotes infected in mouse primary peritoneal macrophages assessed as percentage of macrophage infectivity after 24 hrs using Giemsa staining. In outline: as §1

Consider 15 compounds from ChEMBL document CHEMBL1949504, “Synthesis and anti-leishmanial activity of 5-(5-nitrofuran-2-yl)-1,3,4-thiadiazol-2-amines containing N-[(1-benzyl-1H-1,2,3-triazol-4-yl)methyl] moieties” (Eur J Med Chem, 2012).

Activity calls are given as the source filed them. The calls are words filed in the database; no cut-off is given here.

One may read the IC50 as the concentration needed to halve the response being measured. Higher therefore signals a need for much substance.

In the assay with Leishmania major [1], MEGLUMINE ANTIMONATE had an IC50 of 68300 µM.
Regarding `Cc1ccccc1Cn1cc(CNc2nnc(-c3ccc([N+](=O)[O-])o3)s2)nn1`, inhibition with Leishmania major [1] (Leishmania major) was half-maximal at 25.2 µM (IC50).
Consider `Cc1cccc(Cn2cc(CNc3nnc(-c4ccc([N+](=O)[O-])o4)s3)nn2)c1`, for which the result in the assay with Leishmania major [2], in the assay with Leishmania major [3] and in the assay on Leishmania major [4] was Active. In the assay on Leishmania major [1] (Leishmania major), this compound had an IC50 of 21.9 µM.
Regarding `O=[N+]([O-])c1ccc(-c2nnc(NCc3cn(Cc4cccc(Cl)c4Cl)nn3)s2)o1`, half-maximal inhibition in the assay with Leishmania major [1] (Leishmania major) (IC50) was put at 104 µM.
On the same count and under the same terms, under `O=[N+]([O-])c1ccc(-c2nnc(NCc3cn(Cc4ccc(Cl)cc4)nn3)s2)o1` stands 88.8 µM; under `O=[N+]([O-])c1ccc(-c2nnc(NCc3cn(Cc4cccc(Cl)c4)nn3)s2)o1`, 108 µM.
The same measure, in the same setting: as for `O=[N+]([O-])c1ccc(-c2nnc(NCc3cn(Cc4ccc(Cl)c(Cl)c4)nn3)s2)o1`, the figure is 132 µM.
Regarding `Cc1ccc(Cn2cc(CNc3nnc(-c4ccc([N+](=O)[O-])o4)s3)nn2)cc1`, the outcome in the assay on Leishmania major [2], with Leishmania major [3] and in the assay on Leishmania major [4] was Active. In the assay with Leishmania major [1] (Leishmania major), this compound yielded a concentration for half-maximal inhibition (IC50) of 12.2 µM.
Take `O=[N+]([O-])c1ccc(-c2nnc(NCc3cn(Cc4ccccc4Cl)nn3)s2)o1`: the outcome with Leishmania major [2], in the assay with Leishmania major [3] and in the assay on Leishmania major [4] was Active. In the assay on Leishmania major [1] (Leishmania major), this compound had an IC50 of 18.9 µM.
As to `O=[N+]([O-])c1ccc(-c2nnc(NCc3cn(Cc4ccccc4)nn3)s2)o1`, the outcome with Leishmania major [2], in the assay with Leishmania major [3] and with Leishmania major [4] was Active. The compound also gave an IC50 in the assay with Leishmania major [1] (Leishmania major) of 19.6 µM.
As to `O=[N+]([O-])c1ccc(-c2nnc(NCc3cn(Cc4c(F)cccc4Cl)nn3)s2)o1`, the outcome in the assay on Leishmania major [2], with Leishmania major [3] and in the assay with Leishmania major [4] was Active. Also, the concentration for half-maximal inhibition (IC50) in the assay with Leishmania major [1] (Leishmania major) worked out at 17.4 µM.
Turning to `O=[N+]([O-])c1ccc(-c2nnc(NCc3cn(Cc4ccc(Cl)cc4Cl)nn3)s2)o1`, the outcome with Leishmania major [2], with Leishmania major [3] and in the assay with Leishmania major [4] was Active. 19.9 µM corresponded to half-maximal inhibition with Leishmania major [1] (Leishmania major) (IC50).
Regarding `O=[N+]([O-])c1ccc(-c2nnc(NCc3cn(Cc4ccc(F)cc4)nn3)s2)o1`, the result in the assay on Leishmania major [2], with Leishmania major [3] and in the assay on Leishmania major [4] was Active. In the assay on Leishmania major [1] (Leishmania major), this compound returned an IC50 of 21.4 µM.
For the compound `O=[N+]([O-])c1ccc(Cn2cc(CNc3nnc(-c4ccc([N+](=O)[O-])o4)s3)nn2)cc1`, it took 32.7 µM to reach half-maximal inhibition with Leishmania major [1] (Leishmania major) (IC50). This counts as double-digit micromolar.
Consider `O=[N+]([O-])c1ccc(-c2nnc(NCc3cn(Cc4ccccc4F)nn3)s2)o1`, for which the result in the assay with Leishmania major [2], with Leishmania major [3] and in the assay with Leishmania major [4] was Active. Also, the IC50 in the assay on Leishmania major [1] (Leishmania major) is 19 µM.
